Measured values taken from ChEMBL document CHEMBL1139160 (Bioorg Med Chem Lett, 2007).

How the values were obtained:
Dipeptidyl peptidase 4 = Dipeptidyl peptidase 4 (Rattus norvegicus, UniProt P14740); experiment: Inhibition of DPP4 in rat plasma by fluorescence assay; format: cell-free
Rattus norvegicus [1] = experiment: Inhibition of DPP4 in Wistar rat plasma at 10 umol/kg, po; format: functional
Method in brief: (§1)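 Male/female not stated; Wistar rats given single oral dose of 10 µmol/kg in 0.5% hydroxypropylmethyl-cellulose. Jugular vein blood (0.1 mL) taken pre-dose and 0.5, 1, 2, 3, 5, 7, 9 h; plasma diluted 10-fold in PBS with 0.003% Brij-35, DPP-IV activity read by Gly-Pro-MCA fluorescence (ex 360/em 465 nm); % change of baseline, means ± SEM, n = 3.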

Rattus norvegicus [2] = experiment: Inhibition of DPP4 in Wistar rat plasma at 10 umol/kg, po within 30 mins; format: functional; settings: 0.5 h; method in brief: as §1
Rattus norvegicus [3] = experiment: Inhibition of DPP4 in Wistar rat plasma at 10 umol/kg, po after 9 hrs; format: functional; settings: read-out: Inhibition; method in brief: as §1

Sequence of Dipeptidyl peptidase 4 (P14740 whole entry): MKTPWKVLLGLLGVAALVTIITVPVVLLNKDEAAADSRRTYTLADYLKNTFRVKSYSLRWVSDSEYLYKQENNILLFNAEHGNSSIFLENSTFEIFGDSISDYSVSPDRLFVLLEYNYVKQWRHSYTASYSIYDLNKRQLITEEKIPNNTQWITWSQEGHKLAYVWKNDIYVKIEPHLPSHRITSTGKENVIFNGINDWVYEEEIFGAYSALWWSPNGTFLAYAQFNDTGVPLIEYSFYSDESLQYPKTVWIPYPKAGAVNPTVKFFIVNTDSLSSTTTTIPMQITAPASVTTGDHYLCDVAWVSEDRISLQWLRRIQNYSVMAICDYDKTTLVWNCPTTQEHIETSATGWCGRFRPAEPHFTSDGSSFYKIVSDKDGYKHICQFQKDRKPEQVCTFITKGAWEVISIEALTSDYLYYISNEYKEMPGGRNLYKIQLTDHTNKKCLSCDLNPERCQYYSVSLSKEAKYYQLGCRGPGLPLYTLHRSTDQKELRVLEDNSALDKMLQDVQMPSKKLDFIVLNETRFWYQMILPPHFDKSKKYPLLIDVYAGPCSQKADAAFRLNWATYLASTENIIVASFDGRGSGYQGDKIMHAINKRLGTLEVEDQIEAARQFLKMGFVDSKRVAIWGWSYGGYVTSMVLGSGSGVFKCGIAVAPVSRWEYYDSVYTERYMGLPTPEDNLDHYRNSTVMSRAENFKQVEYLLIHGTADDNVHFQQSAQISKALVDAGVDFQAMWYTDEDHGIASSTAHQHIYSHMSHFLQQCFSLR

| SMILES | IC50 (Dipeptidyl peptidase 4) | other results |
| --- | --- | --- |
| N#Cc1ccc(N2CCN([C@@H]3CN[C@H](C(=O)N4CCSC4)C3)CC2)cc1 | 4.7 nM | – |
| O=C([C@@H]1C[C@H](N2CCN(c3ccc(C(F)(F)F)cc3)CC2)CN1)N1CCSC1 | 7.2 nM | – |
| O=C([C@@H]1C[C@H](N2CCN(c3cccc(Cl)c3)CC2)CN1)N1CCSC1 | 7.2 nM | – |
| O=C([C@@H]1C[C@H](N2CCN(c3ccc(Cl)cc3)CC2)CN1)N1CCSC1 | 10.3 nM | – |
| N#Cc1ccc(N2CCN([C@@H]3CN[C@H](C(=O)N4CCSC4)C3)CC2)nc1 | 1.9 nM | – |
| N#Cc1ccc(N[C@@H]2CN[C@H](C(=O)N3CCSC3)C2)nc1 | – | inhibition in vivo at 10 µmol/kg (Rattus norvegicus [1]): 70% |
| COc1ccc(N2CCN([C@@H]3CN[C@H](C(=O)N4CCSC4)C3)CC2)cc1 | 16.9 nM | – |
| O=C([C@@H]1C[C@H](N2CCCCC2)CN1)N1CCSC1 | 74.4 nM | – |
| N#Cc1ccc(N2CCN([C@@H]3CN[C@H](C(=O)N4CCSC4)C3)CC2)cc1C#N | – | inhibition in vivo at 10 µmol/kg (Rattus norvegicus [2]): 95%; inhibition in vivo at 10 µmol/kg (Rattus norvegicus [3]): > 60% |
| O=C([C@@H]1C[C@H](N2CCN(c3ccccc3)CC2)CN1)N1CCSC1 | 17.6 nM | – |
| N#Cc1ccnc(N2CCN([C@@H]3CN[C@H](C(=O)N4CCSC4)C3)CC2)c1 | 1.4 nM | – |
| O=C([C@@H]1C[C@H](N2CCN(c3ccc([N+](=O)[O-])cn3)CC2)CN1)N1CCSC1 | – | inhibition in vivo at 10 µmol/kg (Rattus norvegicus [2]): 95%; inhibition in vivo at 10 µmol/kg (Rattus norvegicus [3]): > 60% |
| O=C([C@@H]1C[C@H](N2CCN(c3ccc(Br)cc3)CC2)CN1)N1CCSC1 | 9 nM | – |
| O=C([C@@H]1C[C@H](N2CCN(c3ccc(F)cc3)CC2)CN1)N1CCSC1 | 17.5 nM | – |
